# Screening results deposited in PubChem BioAssay by several laboratories.
# Beta apoptosis: beta cell apoptosis inhibition; protection from apoptosis, % (test concentration not listed); actives 0.8% (n = 300,000); INS-1E cytokine-induced death, ATP luminescence, 48 h; percent of positive-control rescue, neutral wells zero;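 active = Every replicate reaches about 75%, or at least half do and their mean reaches it too, limit read from the data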;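 note: 0% = cytokine-treated negative control wells and 100% = positive control rescue; higher means more ATP so stronger rescue from cytokine killing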
# Mdm2 MdmX PPI: inhibitors of human Mdm2/MdmX interaction | O15151+Q00987 | SaOS-2 split-luciferase Mdm2/MdmX complementation, luminescence | inhibition, % at 8 µM | actives 3% (n = 330,000);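 active = inhibition of at least 50% at 8 µM in the primary screen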
# Target sequence (O15151 whole entry, looked up): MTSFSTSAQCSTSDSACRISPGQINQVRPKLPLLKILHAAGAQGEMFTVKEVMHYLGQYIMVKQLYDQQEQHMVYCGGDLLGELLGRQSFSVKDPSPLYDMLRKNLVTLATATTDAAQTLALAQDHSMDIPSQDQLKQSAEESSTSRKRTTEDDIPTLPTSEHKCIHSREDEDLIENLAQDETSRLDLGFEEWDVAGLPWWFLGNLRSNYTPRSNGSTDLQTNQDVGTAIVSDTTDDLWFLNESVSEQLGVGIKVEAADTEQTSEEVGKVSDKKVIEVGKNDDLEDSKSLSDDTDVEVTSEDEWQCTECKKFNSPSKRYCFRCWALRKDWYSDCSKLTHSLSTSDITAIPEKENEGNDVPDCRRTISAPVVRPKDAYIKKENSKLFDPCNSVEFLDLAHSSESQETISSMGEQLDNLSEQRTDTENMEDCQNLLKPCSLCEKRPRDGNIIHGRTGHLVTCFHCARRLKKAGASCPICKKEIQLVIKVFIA
# Target sequence (Q00987 whole entry, looked up): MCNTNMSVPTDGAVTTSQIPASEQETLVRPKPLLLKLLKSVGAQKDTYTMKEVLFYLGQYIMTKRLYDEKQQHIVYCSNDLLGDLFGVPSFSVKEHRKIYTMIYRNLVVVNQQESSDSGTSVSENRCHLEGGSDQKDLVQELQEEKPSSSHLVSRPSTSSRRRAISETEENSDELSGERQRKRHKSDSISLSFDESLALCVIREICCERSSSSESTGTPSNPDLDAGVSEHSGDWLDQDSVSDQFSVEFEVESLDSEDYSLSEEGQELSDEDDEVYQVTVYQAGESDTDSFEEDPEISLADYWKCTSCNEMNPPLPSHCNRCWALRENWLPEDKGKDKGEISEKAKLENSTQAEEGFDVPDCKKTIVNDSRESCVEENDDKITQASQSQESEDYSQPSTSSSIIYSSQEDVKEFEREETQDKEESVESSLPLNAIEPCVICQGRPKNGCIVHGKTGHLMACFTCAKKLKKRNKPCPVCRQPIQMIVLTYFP
# UPR CHOP act: activators of apoptotic arm of unfolded protein response (CHOP). CHO-CHOP luciferase reporter, UPR activation, luminescence; percent of tunicamycin response over DMSO baseline. activation, % at 10 µM. actives 0.34% (n = 330,000). AID 449763;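 active = at 10 µM dose, activation of 40% or more, normalized to positive control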;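 note: 100% = tunicamycin at 10 µg/mL and 0% = DMSO alone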
#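 Material: CHO-CHOP cells, stable luciferase reporter of PERK-eIF2a-CHOP signalling; quantity: 500 reporter cells seeded per well; buffer or medium: F12 medium containing 10% fetal bovine serum; compound: one dose, 10 µM in 0.5% DMSO; incubation: 6 h compound treatment, 37 °C; measured by: Steady-Glo luciferase luminescence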
# CSC inhib: blocks cancer stem cells; cancer stem cell-like cells viability, luminescence; inhibition, % at 7.5 µM; actives 1.1% (n = 300,000); in the data active = inhibition above about 75%; tested in HMLE shEcad cells
# XBP1 UPR activ: adaptive UPR (XBP1) activation | CHO-XBP1 luciferase reporter, IRE1-XBP1 UPR activation, luminescence; percent of tunicamycin response, DMSO as zero | activation, % at 20 µM | actives 0.33% (n = 330,000) | AID 463104;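 active = versus positive control, 20 µM dose yields 30% or more activation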;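 note: 100% = tunicamycin at 10 µg/mL and 0% = DMSO only wells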
#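 Material: CHO-XBP1 cells stably carrying IRE1-XBP1-driven luciferase reporter / Amount: 1000 cells per well / Compound: 20 µM, 1% DMSO / Times: 6 h treatment, 37 °C / Detection: luciferase luminescence / Measure: % activation of reporter signal versus tunicamycin and DMSO controls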
# SKKanGAS inh: SKKanGAS growth inhibition; inhibition, % at 7.5 µM; actives 1.3% (n = 300,000); S. pyogenes SKKanGAS, kanamycin growth, BacTiter-Glo, 6 h;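 active = mean replicate score, as percent of positive control median, at least 50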;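 note: strain carries kanamycin resistance gene driven by streptokinase promoter and grows in 40 µg/ml kanamycin; loss of luminescence reflects streptokinase promoter inhibition or plain growth inhibition; 0% = median of DMSO wells and 100% = positive control at its reference dose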
# UPR CHOP confirm: confirmation of apoptotic unfolded protein response (CHOP) activators. shares compounds with UPR CHOP act. CHO-CHOP cells, CHOP-luciferase reporter luminescence; percent of tunicamycin response, DMSO as zero. activation, % at 10 µM. actives 64% (n = 1,000); in the data active = activation above about 33%;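 note: 0% = DMSO wells and 100% = tunicamycin 10 µg/mL wells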
# Starred values were filed as active, the others as inactive; ? = inconclusive; / = no result given. Rows were chosen to be rich in hits. Some 4.8% of all compounds tested hit in one or more screens of this group.
SMILES,Beta apoptosis,Mdm2 MdmX PPI,UPR CHOP act,CSC inhib,XBP1 UPR activ,SKKanGAS inh,UPR CHOP confirm
O=C(Nc1nc(-c2ccccn2)cs1)c1ccc(Br)s1,85.1*,48.6,60.1*,97.0*,16.6,3.0,42.0*
CC1CCCN(C(=O)c2cc3ccccc3cc2O)C1 (stereo not given),-4.8,7.9,2.5,2.9,-2.9,-4.4,/
Cc1cc(C(=O)O/N=C(\N)c2ccc(C(C)(C)C)cc2)no1,2.9,-102.8,6.3,9.5,2.0,4.4,/
Cc1c(C(=O)c2no[n+]([O-])c2C(=O)c2cnn(C)c2C)cnn1C,-4.0,14.6,55.0*,69.1,-7.3,15.0,91.2*
CC(=O)c1ccc(NC(=O)COC(=O)c2ccccc2N=Nc2ccc(N(C)C)cc2)cc1,-9.1,-24.1,44.4*,0.8,8.8,1.6,55.2*
Cc1ccn2cc(-c3ccc(O)c(O)c3)nc2c1,2.1,-55.4,120.0*,33.5,-4.1,6.5,56.6*
CCOc1nc(Nc2ccc([N+](=O)[O-])cc2)nc(NC(C)(C)C)n1,43.3,-18.4,2.8,15.4,5.1,-6.7,/
CCOc1ccc(-c2c(=O)n(OCc3ccc([N+](=O)[O-])cc3)c3ccccc3[n+]2[O-])cc1,4.3,5.5,18.1,-22.6,36.3*,22.7,/
Cc1ccc(NC(=S)Nc2ccc(C(C)C)cc2)cc1S(=O)(=O)N1CCCCCC1,27.3,0.3,4.9,75.3*,5.0,55.5*,/
Cc1ccc(CN2CCC(n3nccc3NC(=O)CCOc3ccccc3)CC2)cc1C,-1.5,40.6,2.9,-3.4,-3.7,-0.7,/
CCN(CC)c1ccc(/C=C2\C(=O)N(c3nnc(C)c(=O)[nH]3)N=C2C)cc1,-6.5,-0.5,221.4*,32.1,-0.5,-15.9,832.2*
CCCCN(CCCC)C(=O)c1cc(Cl)ccc1[N+](=O)[O-],6.7,-1.4,-1.2,-3.2,0.9,0.1,/
COc1ccc(C(c2c(C)[nH]n(C(N)=S)c2=O)C(C#N)C#N)cc1 (stereo not given),-1.3,-6.0,61.8*,2.6,1.7,/,55.6*
O=C(Nc1ccc(Cl)cn1)c1cccc2c(Br)cccc12,23.4,30.5,5.4,50.2,3.5,1.3,/
O=C(Nc1nc(-c2cc3ccccc3o2)cs1)c1ccc(S(=O)(=O)N2CCCC2)cc1,72.2,27.8,9.1,18.4,1.0,14.3,/
COc1ccc(Cc2nnc(NC(=O)c3ccc(F)cc3)s2)cc1OC,6.9,15.7,-1.3,0.9,-4.5,-2.8,/
COc1ccc(-n2c(SCC(=O)Nc3ccc(C(=O)O)cc3)nnc2-c2ccccc2)cc1OC,-3.1,-7.0,2.7,-6.6,-1.4,-1.1,/
S=C1SCN(Cc2ccco2)CN1Cc1ccco1,-7.7,47.6,58.9*,20.4,7.4,-14.1,47.4*
CCS(=O)(=O)c1cc([N+](=O)[O-])c(Sc2ccccc2NC(C)=O)s1,-9.0,-22.9,59.3*,8.9,1.5,-11.3,14.7
CN(Cc1cccc(F)c1)C(=O)c1ccc(S(=O)(=O)N2CCOCC2)cc1,0.4,26.1,1.3,-6.0,-3.0,/,/
CCOC(=O)C1(Cc2ccccc2C(F)(F)F)CCN(CC(O)CO)CC1 (stereo not given),-3.3,14.4,0.4,1.1,2.3,2.8,/
CC(=O)n1cc(C(C[N+](=O)[O-])SCCN)c2ccccc21 (stereo not given),0.0,25.8,138.4*,-4.7,5.5,-1.1,-3.7
O=C(Nc1ccc(S(=O)(=O)N2CCOCC2)cc1)c1cccs1,4.7,6.1,1.7,-0.8,-1.6,-2.2,/
CCn1cc(/C=C(\NC(=O)c2ccccc2F)C(=O)NCCCn2ccnc2)c2ccccc21,1.2,17.5,1.4,4.3,-4.9,-0.6,/
COc1ccc(/C=C2\Sc3ccc(C(=O)N4CCOCC4)cc3N(C)C2=O)cc1,-4.9,17.8,0.7,-1.4,-3.6,59.9*,/
SMILES,Beta apoptosis,Mdm2 MdmX PPI,UPR CHOP act,CSC inhib,XBP1 UPR activ,SKKanGAS inh,UPR CHOP confirm
COc1ccc(S(=O)(=O)NCCc2cn3nc(C)c(C)nc3n2)cc1F,-2.2,9.2,1.3,17.9,-2.1,9.6,/
O=C(Nc1ccc(S(=O)(=O)N2CCOCC2)cc1)c1ccc([N+](=O)[O-])o1,68.1,39.2,139.0*,?,-0.5,4.5,97.8*
Cc1csc(=O)n1CC(=O)OCC(=O)Nc1ccc(F)c(F)c1,-10.6,7.7,1.9,-10.9,-5.4,-1.9,/
COc1cccc2sc(Nc3nc(-c4ccccn4)cs3)nc12,110.9*,42.7,624.2*,/,9.4,99.5*,424.6*
COc1ccc(OC)c(CC(=O)N2CCc3cc(OC)c(OC)cc3C2)c1,-1.7,-17.9,1.3,-3.0,-3.1,0.0,/
O=C(Nc1ccc(Cc2ccncc2)cc1)c1ccc([N+](=O)[O-])o1,?,42.4,63.3*,18.5,-4.9,1.5,78.2*
COc1cc(CNc2ccc3[nH]c(=O)[nH]c3c2)cc(Br)c1OCc1ccc(F)cc1,-7.0,32.6,67.3*,0.3,2.5,12.2,28.2
